Source: ChEMBL document CHEMBL1687848, “In vitro effect of qnrA1, qnrB1, and qnrS1 genes on fluoroquinolone activity against isogenic Escherichia coli isolates with mutations in gyrA and parC” (2011)
In brackets after ≈: the same amount, converted by molar mass.

Experiments:
Assay type in all cases: functional
Escherichia coli [1] = experiment: Antibacterial activity against Escherichia coli ATCC 25922 expressing qnrS gene and pBK-QnrS1 by broth microdilution method
Escherichia coli [2] = experiment: Antibacterial activity against Escherichia coli ATCC 25922 assessed as mutant prevention concentration
Escherichia coli [3] = experiment: Ratio of mutant prevention concentration to MIC for Escherichia coli ATCC 25922 harboring GyrA S83L mutant
Method in brief: (§1)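 MIC: broth microdilution per CLSI, in duplicate. The ratio is MPC over MIC. Strains are E. coli ATCC 25922 or its GyrA Ser83Leu gene-replacement mutant, with qnr genes on pBK-CMV introduced by electroporation.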

Escherichia coli [4] = experiment: Antibacterial activity against Escherichia coli ATCC 25922 expressing qnrS gene and pBK-QnrS1 assessed as earliest time required to resistant colonies visible one step below mutant prevention concentration
Escherichia coli [5] = experiment: Ratio of mutant prevention concentration to MIC for Escherichia coli ATCC 25922 expressing qnrS gene and pBK-QnrS1; method in brief: as §1
Escherichia coli [6] = experiment: Antibacterial activity against Escherichia coli ATCC 25922 assessed as earliest time required to resistant colonies visible one step below mutant prevention concentration
Escherichia coli [7] = experiment: Antibacterial activity against Escherichia coli ATCC 25922 by broth microdilution method
Escherichia coli [8] = experiment: Antibacterial activity against qnrB gene expressing Escherichia coli ATCC 25922 harboring GyrA S83L mutant and pBK-QnrB1 assessed as resistant colonies recovered one step below mutant prevention concentration
Method in brief: (§2)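 Resistant colonies recovered from Mueller-Hinton plates one concentration step below the MPC for each fluoroquinolone were retested for MIC. Mutants taken from plated concentrations closest to the MPC had the QRDRs of gyrA and parC analysed.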

Escherichia coli [9] = experiment: Antibacterial activity against qnrS gene expressing Escherichia coli ATCC 25922 harboring GyrA S83L mutant and pBK-QnrS1 assessed as resistant colonies recovered one step below mutant prevention concentration; method in brief: as §2
Escherichia coli [10] = experiment: Ratio of mutant prevention concentration to MIC for Escherichia coli ATCC 25922 expressing qnrA gene and pBK-QnrA1; method in brief: as §1
Escherichia coli [11] = experiment: Antibacterial activity against Escherichia coli ATCC 25922 expressing qnrB gene and pBK-QnrB1 by broth microdilution method
Escherichia coli [12] = experiment: Antibacterial activity against qnrS gene expressing Escherichia coli ATCC 25922 harboring ParC S80R mutant and pBK-QnrS1 by broth microdilution method

SMILES: CCn1cc(C(=O)O)c(=O)c2cc(F)c(N3CCNCC3)cc21 [NORFLOXACIN]
- MBC (Escherichia coli [1]): 1 mg/L (≈ 3.13 µM)
- MIC (Escherichia coli [1]): 0.5 mg/L (≈ 1.57 µM)
- Activity (Escherichia coli [2]): 4 µg/mL
- Ratio (Escherichia coli [3]): 32
- Time (Escherichia coli [4]): 24 h
- Ratio (Escherichia coli [5]): 16
- Time (Escherichia coli [6]): 48 h
- MBC (Escherichia coli [7]): 0.03 mg/L (≈ 0.0939 µM)
- MIC (Escherichia coli [7]): 0.015 mg/L (≈ 0.047 µM)
- MIC (Escherichia coli [8]): 2 mg/L (≈ 6.26 µM)
- MIC (Escherichia coli [9]): 2 mg/L (≈ 6.26 µM)
- Ratio (Escherichia coli [10]): 16
- MBC (Escherichia coli [11]): 0.5 mg/L (≈ 1.57 µM)
- MIC (Escherichia coli [11]): 0.25 mg/L (≈ 0.783 µM)
- MBC (Escherichia coli [12]): 0.5 mg/L (≈ 1.57 µM)
- MIC (Escherichia coli [12]): 0.5 mg/L (≈ 1.57 µM)
